# From ChEMBL document CHEMBL4406859, “Antitumor and antiviral activities of 4-substituted 1,2,3-triazolyl-2,3-dibenzyl-L-ascorbic acid derivatives” (Eur J Med Chem, 2019)
# The source made the active and inactive calls. No cut-off for these calls is given here.
# How the values were obtained:
# [1] = test system: Sindbis virus; test: Antiviral activity against Sindbis virus infected in vero cells assessed as reduction in virus-induced cytopathogenicity incubated for 7 days by microscopic analysis; type: functional, organism-based
# [2] = test system: Influenza B virus; test: Antiviral activity against Influenza B virus (B/Ned/537/05) infected in dog MDCK cells assessed as reduction in virus-induced cytopathogenicity incubated for 7 days by MTS assay; type: functional, organism-based
# [3] = test system: Human alphaherpesvirus 1; test: Antiviral activity against Herpes simplex virus 1 TK-KOS-ACV infected in human HELF cells assessed as reduction in virus-induced cytopathogenicity incubated for 7 days by microscopic analysis; type: functional, organism-based
# [4] = test system: Influenza A virus; test: Antiviral activity against Influenza A virus (A/Ned/378/05(H1N1)) infected in dog MDCK cells assessed as reduction in virus-induced cytopathogenicity incubated for 7 days by microscopic analysis; type: functional, organism-based
# [5] = test system: A549; test: Antiproliferative activity against human A549 cells assessed as reduction in cell viability incubated for 72 hrs by MTT assay; type: functional, cell-based; conditions: A549, 72 h
# Outline: (§1)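 Cells (ATCC) grown in DMEM with 10 FBS, penicillin/streptomycin, 2 mM glutamine, 37 °C, 5 CO2. 5000 cells/well seeded; after 24 h, freshly prepared dilutions at five concentrations (0.01–100 μM) added for 72 h. MTT read-out; absorbance converted to percentage growth by NIH formulas. Two experiments in quadruplicate; IC50 by linear regression.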
# [6] = test system: SW-620; test: Antiproliferative activity against human SW620 cells assessed as reduction in cell viability incubated for 72 hrs by MTT assay; type: functional, cell-based; conditions: SW-620, 72 h; outline: as §1
# [7] = test system: Human alphaherpesvirus 3; test: Antiviral activity against thymidine kinase positive Varicella zoster virus infected in human HELF cells assessed as reduction in virus-induced cytopathogenicity incubated for 7 days by Giemsa staining based microscopic analysis; type: functional, organism-based; conditions: Human alphaherpesvirus 3, HELF, 168 h
# [8] = test system: Influenza A virus H3N2; test: Antiviral activity against Influenza A virus (A/HK/7/87(H3N2)) infected in dog MDCK cells assessed as reduction in virus-induced cytopathogenicity incubated for 7 days by microscopic analysis; type: functional, organism-based; conditions: A/Hong Kong/7/1987(H3N2)
# [9] = test system: Cytomegalovirus; test: Antiviral activity against Cytomegalovirus Davis infected in human HELF cells assessed as reduction in virus-induced cytopathogenicity incubated for 7 days by Giemsa staining based microscopic analysis; type: functional, organism-based; conditions: Human betaherpesvirus 5, Davis, 168 h
# Outline: (§2)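 Confluent HEL fibroblasts infected with CMV (Davis or AD-169) at 100 PFU/well for 2 h. Residual virus removed, then medium with graded compound concentrations added (duplicate). Incubated 7 days at 37 °C. Cytopathogenicity scored microscopically after ethanol fixation and Giemsa staining. EC50 read from plots of % cytopathogenicity versus concentration.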
# [10] = test system: Reovirus sp.; test: Antiviral activity against Reovirus infected in vero cells assessed as reduction in virus-induced cytopathogenicity incubated for 7 days by microscopic analysis; type: functional, organism-based
# [11] = test system: Human coronavirus 229E; test: Antiviral activity against Human coronavirus 229E infected in human HELF cells assessed as reduction in virus-induced cytopathogenicity incubated for 7 days by microscopic analysis; type: functional, organism-based
# [12] = test system: Cytomegalovirus; test: Antiviral activity against Cytomegalovirus AD169 infected in human HELF cells assessed as reduction in virus-induced cytopathogenicity incubated for 7 days by Giemsa staining based microscopic analysis; type: functional, organism-based; conditions: Human betaherpesvirus 5, AD169, HELF, 168 h; outline: as §2
# [13] = Cytotoxicity against human HELF cells assessed as reduction in cell viability incubated for 3 days by coulter counter method; type: cell-based; conditions: 72 h
# Outline: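 HEL cells seeded at 5 x 10^3/well and allowed to proliferate 24 h, then exposed to graded compound concentrations for 3 days at 37 °C. Cell number counted with a Coulter counter.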
# [14] = test system: MCF7; test: Antiproliferative activity against human MCF7 cells assessed as reduction in cell viability incubated for 72 hrs by MTT assay; type: functional, cell-based; conditions: MCF7, 72 h; outline: as §1
# [15] = test system: Influenza B virus; test: Antiviral activity against Influenza B virus (B/Ned/537/05) infected in dog MDCK cells assessed as reduction in virus-induced cytopathogenicity incubated for 7 days by microscopic analysis; type: functional, organism-based
# [16] = test system: HFF; test: Cytotoxicity against human HFF cells assessed as reduction in cell viability incubated for 72 hrs by MTT assay; type: cell-based; outline: as §1
# [17] = test system: Human alphaherpesvirus 1; test: Antiviral activity against Herpes simplex virus 1 KOS infected in human HELF cells assessed as reduction in virus-induced cytopathogenicity incubated for 7 days by microscopic analysis; type: functional, organism-based; conditions: strain KOS
# [18] = test system: Coxsackievirus B4; test: Antiviral activity against Human coxsackievirus B4 infected in vero cells assessed as reduction in virus-induced cytopathogenicity incubated for 7 days by microscopic analysis; type: functional, organism-based
# [19] = test system: Human alphaherpesvirus 2; test: Antiviral activity against Herpes simplex virus 2 G infected in human HELF cells assessed as reduction in virus-induced cytopathogenicity incubated for 7 days by microscopic analysis; type: functional, organism-based; conditions: for EC50: Human alphaherpesvirus 2, G, 168 h
# [20] = test system: Influenza A virus; test: Antiviral activity against Influenza A virus (A/Ned/378/05(H1N1)) infected in dog MDCK cells assessed as reduction in virus-induced cytopathogenicity incubated for 7 days by MTS assay; type: functional, organism-based
# [21] = test system: HepG2; test: Antiproliferative activity against human HepG2 cells assessed as reduction in cell viability incubated for 72 hrs by MTT assay; type: functional, cell-based; conditions: HepG2, 72 h; outline: as §1
# [22] = test system: Influenza A virus H3N2; test: Antiviral activity against Influenza A virus (A/HK/7/87(H3N2)) infected in dog MDCK cells assessed as reduction in virus-induced cytopathogenicity incubated for 7 days by MTS assay; type: functional, organism-based; conditions: A/Hong Kong/7/1987(H3N2)
# [23] = test system: Human adenovirus 2; test: Antiviral activity against Human adenovirus 2 infected in human HELF cells assessed as reduction in virus-induced cytopathogenicity incubated for 7 days by microscopic analysis; type: functional, organism-based
# [24] = Cytotoxicity against human HELF cells assessed as minimum cytotoxic concentration by observing alteration in cell morphology incubated for 3 days by microscopic analysis; type: cell-based; conditions: for MCC at 72 h: HELF cells; for MCC: 72 h
# Outline: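 Read-out is the minimum cytotoxic concentration (MCC): the lowest compound concentration giving a microscopically detectable change in cell morphology. Measured on confluent human embryonic lung (HEL) fibroblast cultures exposed to a range of compound concentrations.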
# [25] = test system: CFPAC-1; test: Antiproliferative activity against human CFPAC-1 cells assessed as reduction in cell viability incubated for 72 hrs by MTT assay; type: functional, cell-based; conditions: Homo sapiens, CFPAC-1, 72 h; read-out: IC50; outline: as §1
# [26] = test system: HCT-116; test: Antiproliferative activity against human HCT116cells assessed as reduction in cell viability incubated for 72 hrs by MTT assay; type: functional, cell-based; conditions: HCT-116, 72 h; outline: as §1
# [27] = test system: HeLa; test: Antiproliferative activity against human HeLa cells assessed as reduction in cell viability incubated for 72 hrs by MTT assay; type: functional, cell-based; outline: as §1
# [28] = test system: Human alphaherpesvirus 3; test: Antiviral activity against thymidine kinase deficient Varicella zoster virus infected in human HELF cells assessed as reduction in virus-induced cytopathogenicity incubated for 7 days by Giemsa staining based microscopic analysis; type: functional, organism-based; conditions: Human alphaherpesvirus 3, HELF, 168 h
SMILES,Activity [1],Activity [2],Activity [3],Activity [4],IC50 [5] [µM],IC50 [6] [µM],EC50 [7] [µM],Activity [8],EC50 [9] [µM],Activity [10],Activity [11],EC50 [12] [µM],CC50 [13] [µM],IC50 [14] [µM],Activity [15],IC50 [16] [µM],Activity [17],Activity [18],Activity [19],EC50 [28] [µM],also measured
O=C1O/C(=C\Cn2cc(-c3cccc(O)c3)nn2)C(OCc2ccccc2)=C1OCc1ccccc1,inactive,inactive,inactive,inactive,23.3,69.8,11.6,inactive,8.94,inactive,inactive,9.36,11.1,27.8,inactive,42.6,inactive,inactive,inactive,14.7,Activity [20]: inactive; IC50 [21]: 61.7 µM; Activity [22]: inactive; Activity [23]: inactive; MCC at 72 h [24]: 100 µM; IC50 [25]: 33.7 µM; IC50 [26]: 63.6 µM; IC50 [27]: 74.8 µM
O=c1[nH]c(=O)n([C@H]2C[C@H](O)[C@@H](CO)O2)cc1/C=C/Br [BRIVUDINE],,,,,,,18.4,,,,,,179,,,,,,,0.0066,EC50 [19]: > 250000 nM; MCC [24]: 250 to 300 µM
CC(C)(C)c1cn(C[C@H](O)[C@H]2OC(=O)C(OCc3ccccc3)=C2OCc2ccccc2)nn1,inactive,inactive,inactive,inactive,34,35.8,48.9,inactive,> 20,inactive,inactive,44.7,,0.73,inactive,13.3,inactive,inactive,inactive,> 20,Activity [20]: inactive; IC50 [21]: 29.2 µM; Activity [22]: inactive; Activity [23]: inactive; MCC at 72 h [24]: 100 µM; IC50 [25]: 54.9 µM; IC50 [26]: 28.3 µM; IC50 [27]: 18.3 µM
CCCCc1cn(C[C@H](O)[C@H]2OC(=O)C(OCc3ccccc3)=C2OCc2ccccc2)nn1,inactive,inactive,inactive,inactive,28.6,47.5,7.31,inactive,> 4,inactive,inactive,> 20,,7.91,inactive,26.3,inactive,inactive,inactive,> 20,Activity [20]: inactive; IC50 [21]: 32.8 µM; Activity [22]: inactive; Activity [23]: inactive; MCC at 72 h [24]: 20 µM; IC50 [25]: 73.2 µM; IC50 [26]: 10.4 µM; IC50 [27]: 18.1 µM
Nc1nc2c(ncn2COCCO)c(=O)[nH]1 [ACYCLOVIR],,,,,,,,,,,,,> 440,,,,,,,,"EC50 ([3]; Human alphaherpesvirus 1, TK-KOS-ACV, 168 h): 17 µM; EC50 [19]: 2000 nM; EC50 ([23]; Human mastadenovirus C, 168 h): 5.8 µM; MCC [24]: 250 to 440 µM"
